B1: tRNA (parent)
chain: GUUCCGUUGGCGUAAUGGUAACGCGUCUCCCUCCUAAGGAGAAGACUGCGGGUUCGAGUCCCGUACGGAACG

For 37 variants, yeast fitness results are on record in the RNAGym collection of RNA variant scans (doi:10.1126/science.aae0568).

This sample holds only a part of the variants without activity. A value given as a limit tells only on which side of the number the result lay.

The variants in this series derive from B1. Kind of series: yeast fitness relative to wild type (ratio to wild type); higher = fitter; tRNA-Arg(CCU), competitive growth, 37 C, YPD. In short, it runs like this: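 The tRNA-Arg(CCU) gene variants were made by chemical synthesis with a 3% per-site mutation rate at 69 sites and inserted at the native genomic locus of Saccharomyces cerevisiae. After pooling, the strains were competed in YPD at 37°C for 24 hours in six parallel replicates. Gene amplicons from the start population and each end population were read by 100-nucleotide paired-end sequencing, and Darwinian fitness relative to wild type was taken from genotype frequency changes. Genotypes needed ≥ 100 starting reads, and estimates < 0.5 were set to 0.5.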
Consider GUUCCGUUGGCGUAAUGGUAACGCGUCUCCCUCCUAAGGAGAAGACUGCGGAUUCGAGUCCCGUGCGGAACG, for which the yeast fitness came to 0.86.
With GUUCCGUUGGCGUAAUGGUAACGCGUCUCCCUCCUAAGGAGAAGACUGCGGAUUCGAGUCCCGUUCGGAACG the figure was 0.631; with GUUCCGUUGGCGUAAUGGUAACGCGUCUCCCUCCUAAGGAGAAGACUGCGAGUUCGAGUCUCGUAGGGAACG, no more than 0.5.
Consider GUUCCGUUGGCGUAAUGGUAACGCGUCUCCCUCCUAAGGAGAAGACUGCGCCUUCGAGACCCGUACGGAACG, for which the yeast fitness was determined as 0.614.
Consider GUUCCGUUGGCGUAAUGGUAACGCGUCUCCCUCCUAAGGAGAAGACUGCGAGUUCGAGUCGCGUACGGAACG, for which the yeast fitness is 0.588.
For the variant GUUCCGUUGGCGUAAUGGUAACGCGUCUCCCUCCUAAGGAGAAGACUGCGAGUUCGAGUCUCGUACGGAACG, the yeast fitness was 1.11.
With GUUCCGUUGGCGUAAUGGUAACGCGUCUCCCUCCUAAGGAGAAGACUGCGAGUUCGAGUCACGUACGGAACG the figure was 0.536; with GUUCCGUUGGCGUAAUGGUAACGCGUCUCCCUCCUAAGGAGAAGACUGCGCGUUCGAGUCCUGUACGGAUCG, no more than 0.5; with GUUCCGUUGGCGUAAUGGUAACGCGUCUCCCUCCUAAGGAGAAGACUGCGUGUUCGAGUCUCGUACGGAACG, 0.747.
Regarding GUUCCGUUGGCGUAAUGGUAACGCGUCUCCCUCCUAAGGAGAAGACUGCGAGUUCGAGUCCGGUAUGGAACG, the yeast fitness is no more than 0.5.
The result for GUUCCGUUGGCGUAAUGGUAACGCGUCUCCCUCCUAAGGAGAAGACUGCGCGUUCGAGUCCCGCACGGAACG reads 0.941; that for GUUCCGUUGGCGUAAUGGUAACGCGUCUCCCUCCUAAGGAGAAGACUGCGAGUUCGAGUCCCGUACGCAACG, 0.671; that for GUUCCGUUGGCGUAAUGGUAACGCGUCUCCCUCCUAAGGAGAAGACUGCGCGUACCAGUCCCGUACGGAACG, no more than 0.5.
With GUUCCGUUGGCGUAAUGGUAACGCGUCUCCCUCCUAAGGAGAAGACUGCGAGUUCGAGUCCCGUACGGAUCG the figure was 0.935; with GUUCCGUUGGCGUAAUGGUAACGCGUCUCCCUCCUAAGGAGAAGACUGCGCGUACGCGUCCCGUACGGAACG, 0.859.
Consider GUUCCGUUGGCGUAAUGGUAACGCGUCUCCCUCCUAAGGAGAAGACUGCGAGCUCGAGUCCCGUACGGAACG, for which the yeast fitness was found to be 0.745.
GUUCCGUUGGCGUAAUGGUAACGCGUCUCCCUCCUAAGGAGAAGACUGCGAGUUCGAGACCGGUACGGAACG: the yeast fitness was no more than 0.5.
With GUUCCGUUGGCGUAAUGGUAACGCGUCUCCCUCCUAAGGAGAAGACUGCGAGUUUGAAUCCCGUACGGAACG, the yeast fitness came out at 0.606.
GUUCCGUUGGCGUAAUGGUAACGCGUCUCCCUCCUAAGGAGAAGACUGCGCGUUCGAGUCCCAUACGGAACG: the yeast fitness is 0.611.
The result for GUUCCGUUGGCGUAAUGGUAACGCGUCUCCCUCCUAAGGAGAAGACUGCGCGUUCGAGUCCCGUACGGAACG reads 0.612.
Take GUUCCGUUGGCGUAAUGGUAACGCGUCUCCCUCCUAAGGAGAAGACUGCGUGUUCGAGUCCCGUACGGAACG: the yeast fitness amounted to 0.843.
As for GUUCCGUUGGCGUAAUGGUAACGCGUCUCCCUCCUAAGGAGAAGACUGCGCGUUCGAGUCCGGUACGGAACG, the yeast fitness amounted to 0.528.
In the case of GUUCCGUUGGCGUAAUGGUAACGCGUCUCCCUCCUAAGGAGAAGACUGCGCGUUCGAGUCCUGUACGGAACG, the yeast fitness was determined as 0.668.
For the variant GUUCCGUUGGCGUAAUGGUAACGCGUCUCCCUCCUAAGGAGAAGACUGCGAGGUCGAGUCCCGUACGAAACG, the yeast fitness is no more than 0.5.
With GUUCCGUUGGCGUAAUGGUAACGCGUCUCCCUCCUAAGGAGAAGACUGCGCGUUCGAGUCCCGUACGCAACG the figure was 0.641; with GUUCCGUUGGCGUAAUGGUAACGCGUCUCCCUCCUAAGGAGAAGACUGCGCGUUCGAGUCCCGUACUGAACG, 0.504; with GUUCCGUUGGCGUAAUGGUAACGCGUCUCCCUCCUAAGGAGAAGACUGCGCGUUCGAGUCCCGUACAGAACG, 0.572.
With GUUCCGUUGGCGUAAUGGUAACGCGUCUCCCUCCUAAGGAGAAGACUGCGGAUUCGCGUCCCGUACGGAGCG, the yeast fitness was 0.524.
The result for GUUCCGUUGGCGUAAUGGUAACGCGUCUCCCUCCUAAGGAGAAGACUGCGAGUUCGAGACUCGUACAGAACG reads no more than 0.5.
As for GUUCCGUUGGCGUAAUGGUAACGCGUCUCCCUCCUAAGGAGAAGACUGCGCGUUCGAGUCCCGUACGGUACG, the yeast fitness came to 0.624.
With GUUCCGUUGGCGUAAUGGUAACGCGUCUCCCUCCUAAGGAGAAGACUGCGAGUUCGAGUCACGUAAGGAACG the figure was no more than 0.5.
The result for GUUCCGUUGGCGUAAUGGUAACGCGUCUCCCUCCUAAGGAGAAGACUGCGCGUUCGCGUCCCGUACGGAACG reads 0.551; that for GUUCCGUUGGCGUAAUGGUAACGCGUCUCCCUCCUAAGGAGAAGACUGCGCGUUCGUGUCCCGUACGGAACG, 0.691.
On to GUUCCGUUGGCGUAAUGGUAACGCGUCUCCCUCCUAAGGAGAAGACUGCGCGUUCGGGUCCCGUACGGAACG, for which the yeast fitness amounted to 0.52.
In the case of GUUCCGUUGGCGUAAUGGUAACGCGUCUCCCUCCUAAGGAGAAGACUGCGUGUUCGGGUCCCGUACGGAACG, the yeast fitness is 0.642.
With GUUCCGUUGGCGUAAUGGUAACGCGUCUCCCUCCUAAGGAGAAGACUGCGAGUUCGAGUCCCGUACGGUGCG the figure was 0.543; with GUUCCGUUGGCGUAAUGGUAACGCGUCUCCCUCCUAAGGAGAAGACUGCGCGUCCGGGUCCCGUACGGAACG, no more than 0.5.
